The whole screen tested about 1,100 compounds, of which about 150 (14%) were called active. Not shown: some 1% with an inconclusive outcome. Only a sample is shown. A number with no mark means an inactive call.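 Rule for the calls: active = inhibition above about 50% in both repeat tests (limit read from the data); inconclusive = one repeat under the set limit, the other over it; inactive = both repeats under the set limit.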

A short description of this assay: antileishmanial activity against promastigotes – 1 µM repeat of primary hits, confirmation (AID 1258). To be noted: L. major promastigote growth, resazurin fluorescence, 48 h; at 1 µM; stronger effect = higher value. The method in brief:
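system = Leishmania major promastigote parasites | quantity = 5,000 promastigotes per well | buffer or medium = medium 199 plus 10% heat-inactivated FBS | compound dosing = 1 µM single concentration | timing = 44 h drug plus 4 h dye, 28 °C | read-out = promastigote viability as inhibition relative to DMSO MAX/MIN controls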
As to `CCOC(=O)c1c(C2CC2)csc1NC(=O)CSCc1c(C)noc1C`, the inhibition was -3.56%.

In the case of `Cc1nc(N2CCOCC2)c2c(C)c(C(=O)Nc3ccc(C(F)(F)F)cc3)sc2n1`, the inhibition was 15.1%.

With `CC(C)Cc1nn2c(=O)cc(O)nc2s1`, the inhibition is -1.83%.

As for `Cc1ccc(Nc2nc(CSc3nnnn3-c3ccccc3)cc(=O)[nH]2)cc1`, the inhibition is -2.73%.

Turning to `O=C1N(Cc2ccc3c(c2)OCO3)c2ccccc2C1(O)c1c[nH]c2ccccc12` (stereo unspecified), the inhibition is 0.0749%.

Regarding `N#Cc1ccccc1-n1c(N)c(C(=O)N2CCCC2)sc1=S`, the inhibition was -0.236%.

With `CCc1nc(C)cn1S(=O)(=O)c1cc(OC)c(C)cc1C`, the inhibition is 0.254%.

As for `Nc1cccc(-c2cc(-c3ccccc3)nc(-c3cccc(N)c3)n2)c1`, the inhibition is -6.75%.

Consider `O=C(Nc1ccc2ccccc2c1)Nc1ccc2snnc2c1`, for which the inhibition is -30.1%.

With `COc1ccc2c(c1)C=CC1(O2)N(CCO)c2ccccc2C1(C)C` (stereo unspecified), the inhibition was -3.93%.

Take `Cc1c(Br)cc(C(=O)N2CCCCCC2)c(C)c1C`: the inhibition was -3.85%.

`Cc1cccc(-n2c(C)cc(/C=N/NC(N)=S)c2C)c1`: the inhibition was 15.8%.

In the case of `N#Cc1ccc(-c2nc3cc(C#N)c(C#N)cc3nc2-c2ccccc2)cc1C#N`, the inhibition was -5.54%.

With `CCc1ccc(-c2nn(-c3ccccc3)cc2CSC(=N)N)cc1`, the inhibition was 46.8%.

Regarding `COc1ccc(-c2cc(C(F)(F)F)nc(S(C)(=O)=O)n2)cc1OC`, the inhibition was 36.4%.

Regarding `Cc1cccc(-n2c(N)cc(=O)nc2SC(C)C(=O)NC2CCCCC2)c1` (stereo unspecified), the inhibition was 29.9%.

For `O=C(/C=C/Sc1ncn[nH]1)c1ccc(Cl)cc1`, the inhibition was 29.4%.

In the case of `Cn1c(-c2sc3cc(C(F)(F)F)cnc3c2-c2ccccc2)n[nH]c1=S`, the inhibition is -17.6%.

As to `Cc1nn(CC2CC2)c(=O)n1N(C)c1ncc(C(F)(F)F)cc1Cl`, the inhibition is -15.7%.

For `CC(=O)NC1C(Oc2ccc(C)cc2)OC2COC(c3ccco3)OC2C1O` (stereo unspecified), the inhibition is -11.1%.

As to `O=C(c1cccnc1)N(c1cc2sc(=O)oc2c2ccccc12)S(=O)(=O)c1ccccc1`, the inhibition was 95.1% (active).

Turning to `c1ccc2cc(OCCN3CCCC3)ccc2c1`, the inhibition was 12.5%.

As for `CC12CCC(C(=O)N(NC(=O)c3ccccc3O)C1=O)C2(C)C` (stereo unspecified), the inhibition was -15.5%.

For `COc1ccc(COC(=O)c2n[nH]c3ccccc23)cc1F`, the inhibition is -13%.

For the compound `c1ccc(-c2cc(-c3nnc4sc(-c5ccccn5)nn34)[nH]n2)cc1`, the inhibition is 50.6% (active).

On to `C=CCNc1nnc(SCC(=O)N2CCCCC2)c2ccccc12`, for which the inhibition is -6.19%.

With `CN(C)c1ccc(/C=C2\NC(=S)N(Cc3ccccc3)C2=O)cc1`, the inhibition was -11.8%.

For `Cc1nc([N+](=O)[O-])nn1C12CC3CC(CC(Br)(C3)C1)C2`, the inhibition is 38.5%.

In the case of `O=C(CCN1C(=O)c2ccccc2C1=O)Nc1cccc(F)c1`, the inhibition is -12.6%.

For the compound `Clc1ccc(-n2nnnc2-c2cnc(-c3ccccn3)nc2-c2cccs2)cc1`, the inhibition was -17.1%.

For `Cc1cc(/C=C(/C#N)C(=O)Nc2ccc(Cl)cc2)c(C)n1-c1cccnc1`, the inhibition is -3.48%.

Regarding `CCOC(=O)N1CCN(C(c2cccnc2)c2ccc3cccnc3c2O)CC1` (stereo unspecified), the inhibition is -7.1%.

`CN(C)c1ccc(/C=N\S(=O)(=O)c2ccccc2)cc1`: the inhibition was -0.93%.

In the case of `c1ccc(C2CCC(N3CCC(N4CCCCC4)CC3)CC2)cc1` (stereo unspecified), the inhibition is 59.2% (active).

Consider `COCCN(CCOC)S(=O)(=O)c1ccc(C(=O)Nc2nc3c(s2)CCc2ccccc2-3)cc1`, for which the inhibition is -8.24%.

For `N#Cc1ccc(N2Cc3ccccc3/C2=N/C(=O)Nc2ccc(Cl)cc2)cc1`, the inhibition was 14%.

Consider `Cc1nn(-c2ccccc2)c2sc(C(=O)N(Cc3ccco3)C(C)C(=O)NC(C)(C)C)cc12` (stereo unspecified), for which the inhibition is -6.73%.

With `CCOC(=O)/C(N=Nc1cc(C(=O)O)cc(C(=O)O)c1)=C(\O)CCl`, the inhibition was -4.13%.

On to `N#C/C=C\Oc1ccc(Cl)cc1N`, for which the inhibition is -12.9%.

Consider `CNC(=S)N/N=C/c1cn(Cc2ccc(C)cc2)c2ccccc12`, for which the inhibition was -4.3%.

Turning to `Clc1ccc(C2=CSC3=Nc4cccc5cccc(c45)N23)cc1`, the inhibition is -13.5%.

Take `COC(=O)C1=C(C)N(c2ccc(C)cc2)/C(=C/c2ccc(O)cc2)C1=O`: the inhibition is 8.89%.

With `c1ccc(CC2CCN(c3nc4ccccc4n4cnnc34)CC2)cc1`, the inhibition is -11.4%.

Turning to `CS(=O)(=O)Nc1cccc(C2=NN(S(=O)(=O)c3ccccc3)C(c3cccs3)C2)c1` (stereo unspecified), the inhibition is -8.88%.

Take `CN(C)Cc1ccccc1C1(O)c2ccccc2CSc2ccccc21` (stereo unspecified): the inhibition is -1.45%.

Turning to `Cc1ccc(CN(N=Nc2nonc2N)c2nonc2N)c(C)c1`, the inhibition is -2.38%.

Take `CCOC(=O)C1=C(CC)Nc2ccccc2N=C1NC(=O)c1cccc(S(=O)(=O)N2CCCC2)c1`: the inhibition was -9.84%.

Turning to `Fc1cc(F)c2nc(Nc3nc4c(F)cccc4s3)sc2c1`, the inhibition is -9.65%.

Regarding `O=C(NC(Cc1c[nH]c2ccccc12)C(=O)N/N=C/c1ccc(Br)cc1)c1cccs1` (stereo unspecified), the inhibition was -12.7%.

Take `CCCCn1c(=S)[nH]c2cc(S(=O)(=O)N3CCCCC3)ccc21`: the inhibition is 9.63%.

Regarding `c1ccc(Cc2cc[n+](Cc3ccccc3)cc2)cc1`, the inhibition is -17.2%.

As for `CC1(C)CC(=O)c2c(n(S(=O)(=O)c3ccccc3)c3ccc(NS(=O)(=O)c4ccccc4)cc23)C1`, the inhibition is -25.3%.

As for `COc1ccc2[nH]c(C)c(CCN(Cc3cccs3)C(=S)Nc3ccccc3OC)c2c1`, the inhibition is 28.7%.

Turning to `O=C(c1ccc(-c2ccccc2)cc1)C1CCCN(C(=O)c2cncs2)C1` (stereo unspecified), the inhibition is -12.9%.

As for `CC(=O)NC1C(OCc2ccccc2)OC(COC(C)=O)C(OC(C)=O)C1OC(C)=O` (stereo unspecified), the inhibition is -7.57%.

For the compound `Cc1nnc(-c2ccc(Oc3ccc(C)c(C)c3)c([N+](=O)[O-])c2)o1`, the inhibition was -11.1%.

These data come from PubChem BioAssay AID1258 (University of Pittsburgh Molecular Library Screening Center, 2008).
